Blank lines part the entries; values can stand above or below the molecule they belong to. Activity calls are given as the source filed them. The calls are words filed in the database; no cut-off is given here.
Assays:
Hexokinase-4 [1] = target: T1, Hexokinase-4 (Homo sapiens, UniProt P35557); experiment: Activation of human liver glucokinase expressed in Escherichia coli at 10 mM glucose concentration by glucose-6-phosphate coupled continuous spectrophotometric assay
T1 sequence (P35557 whole entry): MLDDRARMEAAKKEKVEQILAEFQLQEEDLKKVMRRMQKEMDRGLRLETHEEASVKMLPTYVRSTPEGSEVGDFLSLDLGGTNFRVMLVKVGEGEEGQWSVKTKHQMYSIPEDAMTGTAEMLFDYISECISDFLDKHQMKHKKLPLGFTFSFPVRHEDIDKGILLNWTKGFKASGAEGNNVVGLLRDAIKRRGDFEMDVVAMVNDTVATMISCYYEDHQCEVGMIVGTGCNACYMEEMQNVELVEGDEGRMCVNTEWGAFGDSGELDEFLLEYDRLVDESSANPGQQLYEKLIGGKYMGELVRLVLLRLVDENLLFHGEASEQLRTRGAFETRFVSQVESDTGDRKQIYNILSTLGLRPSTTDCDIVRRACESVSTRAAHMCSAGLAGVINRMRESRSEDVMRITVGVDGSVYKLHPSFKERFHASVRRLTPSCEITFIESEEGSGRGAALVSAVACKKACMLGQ

Hexokinase-4 [2] = target: T1, Hexokinase-4; experiment: Activation of human liver glucokinase expressed in Escherichia coli at 2.5 mM glucose concentration by glucose-6-phosphate coupled continuous spectrophotometric assay
[3] = Half life in Sprague-Dawley rat at 1 mg/kg, iv and 3 mg/kg, po; format: ADME, organism-based; details: in vivo
Summary of the method: (§1)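 Male SD rats received 1 mg/kg iv or 3 mg/kg po. Plasma AUC, Cmax, T1/2, CLp and oral bioavailability (F) were derived from these dosings.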

Mus musculus = experiment: Hypoglycemic efficacy in high-fat diet-induced mouse assessed as acute glucose lowering at 10 mg/kg, po; format: functional, organism-based; parameters: dose 10 mg/kg
Summary of the method: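 They received compound orally in 0.5% methylcellulose vehicle, or vehicle alone. Blood glucose was measured just before dosing and at 1, 2, 3 and 4 h after.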

[4] = Cmax in Beagle dog at 0.3 mg/kg, iv and 1 mg/kg, po; details: in vivo
[5] = Plasma clearance in Sprague-Dawley rat at 1 mg/kg, iv and 3 mg/kg, po; format: ADME, organism-based
Summary of the method: as §1

Rattus norvegicus [6] = experiment: Hypoglycemic efficacy in Wistar rat assessed as reduction in area under the glucose curve at 3 mg/kg, po by oral glucose tolerance test; format: functional; parameters: scale not given: the % may be the effect or the level left
Summary of the method: (§2)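 In the Wistar rat OGTT, the compound was given orally. […] Groups were compared by one-way ANOVA followed by Dunnett's test, with significance at p < 0.05.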

[7] = Cmax in Sprague-Dawley rat at 1 mg/kg, iv and 3 mg/kg, po; format: ADME, organism-based; details: in vivo
Summary of the method: as §1

[8] = Oral bioavailability in Beagle dog at 1 mg/kg, po; details: in vivo
Rattus norvegicus [9] = experiment: Hypoglycemic efficacy in Wistar rat assessed as reduction in area under the glucose curve at 1 mg/kg, po by oral glucose tolerance test; format: functional; parameters: scale not given: the % may be the effect or the level left
Summary of the method: as §2

[10] = AUC in Sprague-Dawley rat at 1 mg/kg, iv and 3 mg/kg, po; format: ADME, organism-based; details: plasma
Summary of the method: as §1

[11] = AUC in Beagle dog at 0.3 mg/kg, iv and 1 mg/kg, po; details: plasma
[12] = Half life in Beagle dog at 0.3 mg/kg, iv and 1 mg/kg, po; details: in vivo
[13] = Oral bioavailability in Sprague-Dawley rat at 3 mg/kg, po; format: ADME, organism-based; details: in vivo
Summary of the method: as §1

- EC50 (Hexokinase-4 [1]): > 5 µM
- EC50 (Hexokinase-4 [2]): > 5 µM
Compound: CCS(=O)(=O)c1ccc(Oc2cc3nc(-c4ccccn4)[nH]c3cc2CN2CCNC2=O)cc1

Compound: CCS(=O)(=O)c1ccc(Oc2cc3nc(-c4ccccn4)[nH]c3cc2CN2C(=O)CCC2=O)cc1
- half-life [3]: 0.6 h
- Activity (Mus musculus): Active
- Cmax [4]: 400 nM
- clearance [5]: 32 mL/min/kg
- Activity (Rattus norvegicus [6]): 27%
- Cmax [7]: 400 nM
- bioavailability [8]: 41%
- EC50 (Hexokinase-4 [1]): 0.04 µM
- EC50 (Hexokinase-4 [2]): 0.16 µM
- Activity (Rattus norvegicus [9]): 19%
- AUC [10]: 0.5 µM·h
- AUC [11]: 4 µM·h
- half-life [12]: 6.4 h
- bioavailability [13]: 16%

Compound: CCS(=O)(=O)c1ccc(Oc2cc3nc(-c4ccccn4)[nH]c3cc2CN2CCCC2=O)cc1
- Activity (Mus musculus): Active
- EC50 (Hexokinase-4 [1]): 0.06 µM
- EC50 (Hexokinase-4 [2]): 0.35 µM

Compound: CCS(=O)(=O)c1ccc(Oc2cc3nc(-c4ccccn4)[nH]c3cc2CN2CCOCC2=O)cc1
- EC50 (Hexokinase-4 [1]): 0.1 µM
- EC50 (Hexokinase-4 [2]): 0.28 µM

Compound: CCS(=O)(=O)c1ccc(Oc2cc3nc(-c4ccccn4)[nH]c3cc2CN2CCCS2(=O)=O)cc1
- EC50 (Hexokinase-4 [1]): 0.09 µM
- EC50 (Hexokinase-4 [2]): 0.46 µM

Compound: CCS(=O)(=O)c1ccc(Oc2cc3[nH]c(-c4ccccn4)nc3cc2CCC(=O)N(C)C)cc1
- EC50 (Hexokinase-4 [1]): 0.12 µM
- EC50 (Hexokinase-4 [2]): 0.62 µM

Compound: CCS(=O)(=O)c1ccc(Oc2cc3nc(-c4ccccn4)[nH]c3cc2CN2C(=O)CN(C)C2=O)cc1
- EC50 (Hexokinase-4 [1]): 0.06 µM
- EC50 (Hexokinase-4 [2]): 0.18 µM

Compound: CCS(=O)(=O)c1ccc(Oc2cc3nc(-c4ccccn4)[nH]c3cc2CN(C)C(C)=O)cc1
- Activity (Mus musculus): Active
- EC50 (Hexokinase-4 [1]): 0.07 µM
- EC50 (Hexokinase-4 [2]): 0.3 µM

Compound: CCN(Cc1cc2nc(-c3ccccn3)[nH]c2cc1Oc1ccc(S(=O)(=O)CC)cc1)C(C)=O
- EC50 (Hexokinase-4 [1]): 0.11 µM
- EC50 (Hexokinase-4 [2]): 0.5 µM

Compound: CCS(=O)(=O)c1ccc(Oc2cc3nc(-c4ccccn4)[nH]c3cc2Cc2nnnn2C)cc1
- EC50 (Hexokinase-4 [1]): 0.07 µM
- EC50 (Hexokinase-4 [2]): 0.41 µM

Compound: CCS(=O)(=O)c1ccc(Oc2cc3nc(-c4ccccn4)[nH]c3cc2CN2C(=O)COC2=O)cc1
- Activity (Mus musculus): inactive
- EC50 (Hexokinase-4 [1]): 0.02 µM
- EC50 (Hexokinase-4 [2]): 0.09 µM

Compound: CCS(=O)(=O)c1ccc(Oc2cc3nc(-c4ccccn4)[nH]c3cc2CNC(C)=O)cc1
- EC50 (Hexokinase-4 [1]): 0.22 µM
- EC50 (Hexokinase-4 [2]): 1.41 µM

Compound: CCS(=O)(=O)c1ccc(Oc2cc3nc(-c4ccccn4)[nH]c3cc2CN2CCOC2=O)cc1
- Activity (Mus musculus): inactive
- EC50 (Hexokinase-4 [1]): 0.06 µM
- EC50 (Hexokinase-4 [2]): 0.25 µM

Compound: CCS(=O)(=O)c1ccc(Oc2cc3nc(-c4ccccn4)[nH]c3cc2CN2CCN(C)C2=O)cc1
- EC50 (Hexokinase-4 [1]): 0.08 µM
- EC50 (Hexokinase-4 [2]): 0.32 µM

- EC50 (Hexokinase-4 [1]): > 5 µM
- EC50 (Hexokinase-4 [2]): > 5 µM
Compound: CCS(=O)(=O)c1ccc(Oc2cc3nc(-c4ccccn4)[nH]c3cc2CN2CCCC2)cc1

Compound: CCS(=O)(=O)c1ccc(Oc2cc3nc(-c4ccccn4)[nH]c3cc2Cn2ccnc2)cc1
- EC50 (Hexokinase-4 [1]): 0.12 µM
- EC50 (Hexokinase-4 [2]): 0.43 µM
